Tests used:
[1] = biological target: Cyclin-dependent kinase 2 (Homo sapiens) (UniProt P24941); assay: Binding affinity to wild-type human full length CDK2 (M1 to L298 residues) expressed in Escherichia coli BL21 at 1 uM by Kinomescan method relative to control
[2] = biological target: Cyclin-dependent kinase 4 (Homo sapiens) (UniProt P11802); assay: Binding affinity to wild-type human full length CDK4 (M1 to E303 residues) expressed in HEK293 cells at 1 uM by Kinomescan method relative to control; assay type: cell-based
Sequence of Cyclin-dependent kinase 4 (Homo sapiens) (P11802 whole entry, the tested form may be a part): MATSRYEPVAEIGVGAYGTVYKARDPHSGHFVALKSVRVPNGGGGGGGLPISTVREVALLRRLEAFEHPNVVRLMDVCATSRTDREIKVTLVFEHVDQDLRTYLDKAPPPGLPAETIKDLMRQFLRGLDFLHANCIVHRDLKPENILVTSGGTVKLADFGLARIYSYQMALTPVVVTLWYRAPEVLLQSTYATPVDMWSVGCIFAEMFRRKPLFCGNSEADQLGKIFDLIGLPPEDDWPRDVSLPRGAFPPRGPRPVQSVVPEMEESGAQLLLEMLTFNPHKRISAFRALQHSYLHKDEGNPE

[3] = biological target: CDK4/Cyclin D3 (Homo sapiens) (UniProt P11802+P30281); assay: Binding affinity to wild-type human full length CDK4/cyclinD3 (M1 to E303 residues) expressed in HEK293 cells at 1 uM by Kinomescan method relative to control; assay type: cell-based
[4] = biological target: Serine/threonine-protein kinase Chk1 (Homo sapiens) (UniProt O14757); assay: Binding affinity to wild-type human partial length CHEK1 (M1 to G289 residues) expressed in Escherichia coli BL21 at 1 uM by Kinomescan method relative to control
[5] = biological target: Tyrosine-protein kinase BTK (Homo sapiens) (UniProt Q06187); assay: Binding affinity to wild-type human full length BTK (M1 to S659 residues) expressed in HEK293 cells at 1 uM by Kinomescan method relative to control; assay type: cell-based
[6] = biological target: Cyclin-dependent kinase 3 (Homo sapiens) (UniProt Q00526); assay: Binding affinity to wild-type human full length CDK3 (M1 to H305 residues) expressed in Escherichia coli BL21 at 1 uM by Kinomescan method relative to control
Sequence of Cyclin-dependent kinase 3 (Homo sapiens) (Q00526 whole entry, looked up, the tested form may be a part): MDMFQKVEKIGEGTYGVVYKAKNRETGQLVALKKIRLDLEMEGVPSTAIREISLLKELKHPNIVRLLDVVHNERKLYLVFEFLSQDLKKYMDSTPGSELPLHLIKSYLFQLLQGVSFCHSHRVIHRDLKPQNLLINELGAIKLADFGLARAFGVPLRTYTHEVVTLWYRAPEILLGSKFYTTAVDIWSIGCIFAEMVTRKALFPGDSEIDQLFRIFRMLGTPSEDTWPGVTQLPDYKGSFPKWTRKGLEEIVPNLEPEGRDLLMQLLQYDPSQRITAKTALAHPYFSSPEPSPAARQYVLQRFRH
Summary of the method: (§1)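 Run as one kinome-wide competition binding panel with each compound at a single fixed concentration. Results were plotted as a kinome-wide selectivity map.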

[7] = biological target: G protein-coupled receptor kinase 3 (Homo sapiens) (UniProt P35626); assay: Binding affinity to wild-type human full length GRK3 (M1 to L688 residues) expressed in HEK293 cells at 1 uM by Kinomescan method relative to control; assay type: cell-based; summary of the method: as §1
[8] = biological target: Vascular endothelial growth factor receptor 3 (Homo sapiens) (UniProt P35916); assay: Binding affinity to wild-type human partial length FLT4 (E821 to E1196 residues) expressed in Escherichia coli BL21 at 1 uM by Kinomescan method relative to control
[9] = biological target: Cyclin-dependent kinase 16 (Homo sapiens) (UniProt Q00536); assay: Binding affinity to wild-type human partial length PCTK1 (G160 to A474 residues) expressed in HEK293 cells at 1 uM by Kinomescan method relative to control; assay type: cell-based
[10] = biological target: Serine/threonine-protein kinase ULK3 (Homo sapiens) (UniProt Q6PHR2); assay: Binding affinity to wild-type human partial length ULK3 (M1 to Q290 residues) expressed in HEK293 cells at 1 uM by Kinomescan method relative to control; assay type: cell-based
[11] = biological target: Mitogen-activated protein kinase 14 (Homo sapiens) (UniProt Q16539); assay: Binding affinity to wild-type human full length p38-alpha (M1 to S360 residues) expressed in Escherichia coli BL21 at 1 uM by Kinomescan method relative to control
Summary of the method: (§2)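 Kinome-wide competition binding panel run by an outside provider, with each compound tested at a single concentration. Activity is read against the kinase panel.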

[12] = biological target: High affinity nerve growth factor receptor (Homo sapiens) (UniProt P04629); assay: Binding affinity to wild-type human partial length TRKA (G475 to G790 residues) expressed in HEK293 cells at 1 uM by Kinomescan method relative to control; assay type: cell-based
Sequence of High affinity nerve growth factor receptor (Homo sapiens) (P04629 33-796 limits assumed): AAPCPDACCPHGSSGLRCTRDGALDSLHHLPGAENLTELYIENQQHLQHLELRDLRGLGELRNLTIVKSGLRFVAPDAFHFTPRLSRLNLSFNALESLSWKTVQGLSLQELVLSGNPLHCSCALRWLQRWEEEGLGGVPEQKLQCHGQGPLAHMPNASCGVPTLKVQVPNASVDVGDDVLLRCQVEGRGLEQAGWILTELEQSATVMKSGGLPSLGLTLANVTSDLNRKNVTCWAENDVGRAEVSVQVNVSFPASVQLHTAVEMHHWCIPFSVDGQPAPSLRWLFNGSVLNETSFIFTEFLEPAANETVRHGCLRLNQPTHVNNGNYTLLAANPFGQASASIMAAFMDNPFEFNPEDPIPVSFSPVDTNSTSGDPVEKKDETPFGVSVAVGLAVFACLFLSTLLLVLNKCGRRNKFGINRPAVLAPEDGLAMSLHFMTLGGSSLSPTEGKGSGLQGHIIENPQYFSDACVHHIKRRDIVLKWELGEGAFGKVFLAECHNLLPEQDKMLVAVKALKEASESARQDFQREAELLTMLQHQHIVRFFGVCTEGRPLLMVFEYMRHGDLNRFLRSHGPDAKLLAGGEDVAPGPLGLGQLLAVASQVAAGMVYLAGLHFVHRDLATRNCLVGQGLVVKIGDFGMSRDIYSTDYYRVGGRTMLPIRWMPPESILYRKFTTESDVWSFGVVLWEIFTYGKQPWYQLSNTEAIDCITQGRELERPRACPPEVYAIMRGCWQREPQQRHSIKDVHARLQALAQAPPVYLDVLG

[13] = biological target: Serine/threonine-protein kinase VRK2 (Homo sapiens) (UniProt Q86Y07); assay: Binding affinity to wild-type human partial length VRK2 (M1 to T336 residues) expressed in HEK293 cells at 1 uM by Kinomescan method relative to control; assay type: cell-based
[14] = biological target: Serine/threonine-protein kinase 17B (Homo sapiens) (UniProt O94768); assay: Binding affinity to wild-type human full length DRAK2 (M1 to C372 residues) expressed in Escherichia coli BL21 at 1 uM by Kinomescan method relative to control; summary of the method: as §1
Sequence of Serine/threonine-protein kinase 17B (Homo sapiens) (O94768 whole entry, the tested form may be a part): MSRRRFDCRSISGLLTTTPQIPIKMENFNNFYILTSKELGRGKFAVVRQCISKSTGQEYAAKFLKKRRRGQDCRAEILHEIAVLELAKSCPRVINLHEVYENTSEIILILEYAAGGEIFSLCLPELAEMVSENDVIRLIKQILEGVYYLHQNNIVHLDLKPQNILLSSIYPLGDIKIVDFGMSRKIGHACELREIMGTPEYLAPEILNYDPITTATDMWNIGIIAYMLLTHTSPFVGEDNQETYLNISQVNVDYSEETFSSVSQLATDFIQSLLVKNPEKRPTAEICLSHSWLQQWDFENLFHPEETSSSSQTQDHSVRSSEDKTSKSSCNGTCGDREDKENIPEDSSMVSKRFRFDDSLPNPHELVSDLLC

[15] = biological target: Cytoplasmic tyrosine-protein kinase BMX (Homo sapiens) (UniProt P51813); assay: Binding affinity to wild-type human full length BMX (M1 to H675 residues) expressed in Escherichia coli BL21 at 1 uM by Kinomescan method relative to control
Sequence of Cytoplasmic tyrosine-protein kinase BMX (Homo sapiens) (P51813 whole entry, the tested form may be a part): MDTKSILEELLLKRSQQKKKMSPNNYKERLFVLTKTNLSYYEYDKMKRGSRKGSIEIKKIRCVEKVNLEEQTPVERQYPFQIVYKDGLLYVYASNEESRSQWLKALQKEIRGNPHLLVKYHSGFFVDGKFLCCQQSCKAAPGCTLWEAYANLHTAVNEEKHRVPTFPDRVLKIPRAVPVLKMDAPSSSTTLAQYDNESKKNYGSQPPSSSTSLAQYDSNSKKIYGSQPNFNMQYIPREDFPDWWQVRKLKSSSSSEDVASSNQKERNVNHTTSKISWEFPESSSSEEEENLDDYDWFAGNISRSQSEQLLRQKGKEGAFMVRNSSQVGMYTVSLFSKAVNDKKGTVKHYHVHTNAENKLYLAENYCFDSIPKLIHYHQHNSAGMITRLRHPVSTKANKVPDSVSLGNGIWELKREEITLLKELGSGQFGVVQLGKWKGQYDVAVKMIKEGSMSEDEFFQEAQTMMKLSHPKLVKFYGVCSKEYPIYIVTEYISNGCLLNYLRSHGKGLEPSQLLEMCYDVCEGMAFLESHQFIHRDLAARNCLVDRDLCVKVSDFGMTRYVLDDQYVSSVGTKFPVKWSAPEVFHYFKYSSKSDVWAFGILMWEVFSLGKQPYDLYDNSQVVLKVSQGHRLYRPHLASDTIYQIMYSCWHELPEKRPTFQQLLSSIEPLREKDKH

[16] = biological target: Ribosomal protein S6 kinase alpha-5 (Homo sapiens) (UniProt O75582); assay: Binding affinity to wild-type human partial length C-terminal RPS6KA5 kinase domain 2 (V390 to T718 residues) expressed in Escherichia coli BL21 at 1 uM by Kinomescan method relative to control
Sequence of Ribosomal protein S6 kinase alpha-5 (Homo sapiens) (O75582 whole entry, looked up, the tested form may be a part): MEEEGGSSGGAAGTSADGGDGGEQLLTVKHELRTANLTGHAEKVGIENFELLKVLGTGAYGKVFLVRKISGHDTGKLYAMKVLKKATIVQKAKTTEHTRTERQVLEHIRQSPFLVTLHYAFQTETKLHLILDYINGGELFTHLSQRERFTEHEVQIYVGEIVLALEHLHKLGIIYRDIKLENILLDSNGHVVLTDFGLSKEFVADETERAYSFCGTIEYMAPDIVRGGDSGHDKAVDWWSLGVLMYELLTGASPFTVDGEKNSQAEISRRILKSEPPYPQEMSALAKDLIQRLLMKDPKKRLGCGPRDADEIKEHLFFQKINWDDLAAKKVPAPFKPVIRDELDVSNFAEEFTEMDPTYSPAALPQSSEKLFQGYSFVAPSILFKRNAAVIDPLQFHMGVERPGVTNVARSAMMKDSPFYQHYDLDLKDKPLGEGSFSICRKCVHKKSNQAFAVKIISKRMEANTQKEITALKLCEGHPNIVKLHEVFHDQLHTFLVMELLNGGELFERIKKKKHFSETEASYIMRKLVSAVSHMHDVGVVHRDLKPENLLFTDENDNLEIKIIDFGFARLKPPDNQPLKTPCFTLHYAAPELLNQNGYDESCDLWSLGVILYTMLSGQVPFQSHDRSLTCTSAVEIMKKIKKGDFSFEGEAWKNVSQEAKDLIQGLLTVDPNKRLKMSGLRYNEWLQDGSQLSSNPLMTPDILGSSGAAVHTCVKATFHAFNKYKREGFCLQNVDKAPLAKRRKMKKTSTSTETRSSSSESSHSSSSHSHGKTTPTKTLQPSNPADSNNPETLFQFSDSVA

[17] = biological target: Cyclin-dependent kinase 4/cyclin D1 (Homo sapiens) (UniProt P11802+P24385); assay: Binding affinity to wild-type human full length CDK4/cyclinD1 (M1 to E303 residues) expressed in HEK293 cells at 1 uM by Kinomescan method relative to control; assay type: cell-based
[18] = test system: Receptor-type tyrosine-protein kinase FLT3 (Homo sapiens), P36888 [N841I]; assay: Binding affinity to human partial length FLT3 N841I mutant (V592 to Y969 residues) expressed in Escherichia coli BL21 at 1 uM by Kinomescan method relative to control
[19] = biological target: Ribosomal protein S6 kinase alpha-5 (Homo sapiens) (UniProt O75582); assay: Binding affinity to wild-type human partial length N-terminal RPS6KA5 kinase domain 1 expressed in Escherichia coli BL21 at 1 uM by Kinomescan method relative to control
[20] = biological target: cGMP-dependent protein kinase 1 (Homo sapiens) (UniProt Q13976); assay: Binding affinity to wild-type human partial length PRKG1 (L339 to F686 residues) expressed in Escherichia coli BL21 at 1 uM by Kinomescan method relative to control
[21] = biological target: Mitogen-activated protein kinase kinase kinase 10 (Homo sapiens) (UniProt Q02779); assay: Binding affinity to wild-type human partial length MLK2 (V52 to W380 residues) expressed in Escherichia coli BL21 at 1 uM by Kinomescan method relative to control
[22] = test system: Epidermal growth factor receptor (Homo sapiens), P00533 [UNDEFINED MUTATION]; assay: Binding affinity to human partial length EGFR L747-S752del/P753S mutant expressed in Escherichia coli BL21 at 1 uM by Kinomescan method relative to control
[23] = biological target: G protein-coupled receptor kinase 4 (Homo sapiens) (UniProt P32298); assay: Binding affinity to wild-type human full length GRK4 (M1 to C578 residues) expressed in Escherichia coli BL21 at 1 uM by Kinomescan method relative to control; summary of the method: as §1
Sequence of G protein-coupled receptor kinase 4 (Homo sapiens) (P32298 whole entry, looked up, the tested form may be a part): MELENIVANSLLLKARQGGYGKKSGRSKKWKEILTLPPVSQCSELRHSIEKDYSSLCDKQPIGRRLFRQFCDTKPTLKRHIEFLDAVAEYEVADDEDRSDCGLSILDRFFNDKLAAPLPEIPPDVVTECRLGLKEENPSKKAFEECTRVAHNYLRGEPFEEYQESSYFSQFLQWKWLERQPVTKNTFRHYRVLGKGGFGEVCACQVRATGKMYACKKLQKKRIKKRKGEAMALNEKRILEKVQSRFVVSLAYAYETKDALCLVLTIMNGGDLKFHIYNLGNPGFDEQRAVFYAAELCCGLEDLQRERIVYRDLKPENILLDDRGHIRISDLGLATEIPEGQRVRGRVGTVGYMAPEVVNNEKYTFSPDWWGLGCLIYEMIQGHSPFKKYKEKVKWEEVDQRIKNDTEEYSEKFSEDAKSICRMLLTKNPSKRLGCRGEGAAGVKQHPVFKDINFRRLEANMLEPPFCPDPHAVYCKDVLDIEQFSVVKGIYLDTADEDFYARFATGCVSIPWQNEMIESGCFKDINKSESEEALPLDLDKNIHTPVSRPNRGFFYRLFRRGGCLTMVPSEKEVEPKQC

[24] = biological target: Fibroblast growth factor receptor 2 (Homo sapiens) (UniProt P21802); assay: Binding affinity to wild-type human partial length FGFR2 (D457 to E769 residues) expressed in Escherichia coli BL21 at 1 uM by Kinomescan method relative to control
Sequence of Fibroblast growth factor receptor 2 (Homo sapiens) (P21802 22-821 limits assumed): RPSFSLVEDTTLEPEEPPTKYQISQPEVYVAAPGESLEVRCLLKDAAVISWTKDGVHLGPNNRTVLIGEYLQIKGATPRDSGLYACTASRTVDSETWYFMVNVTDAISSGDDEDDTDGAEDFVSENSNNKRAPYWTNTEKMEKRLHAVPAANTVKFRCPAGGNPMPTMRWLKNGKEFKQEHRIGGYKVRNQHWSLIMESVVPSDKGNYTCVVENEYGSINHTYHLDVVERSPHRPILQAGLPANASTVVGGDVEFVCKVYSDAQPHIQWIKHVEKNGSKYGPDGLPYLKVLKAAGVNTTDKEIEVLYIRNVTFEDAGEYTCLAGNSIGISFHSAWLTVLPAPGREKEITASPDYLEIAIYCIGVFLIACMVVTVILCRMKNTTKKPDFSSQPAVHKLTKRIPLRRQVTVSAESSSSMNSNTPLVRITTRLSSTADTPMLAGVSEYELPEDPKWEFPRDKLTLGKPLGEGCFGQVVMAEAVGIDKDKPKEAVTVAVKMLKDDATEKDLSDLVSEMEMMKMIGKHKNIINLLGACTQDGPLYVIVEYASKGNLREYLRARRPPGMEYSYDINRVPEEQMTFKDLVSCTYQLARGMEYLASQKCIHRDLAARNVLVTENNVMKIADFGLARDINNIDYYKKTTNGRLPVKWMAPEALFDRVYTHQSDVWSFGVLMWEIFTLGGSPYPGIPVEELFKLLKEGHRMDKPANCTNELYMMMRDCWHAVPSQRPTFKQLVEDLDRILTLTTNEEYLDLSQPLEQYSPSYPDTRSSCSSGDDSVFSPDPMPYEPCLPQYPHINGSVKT

[25] = biological target: Serine/threonine-protein kinase Nek6 (Homo sapiens) (UniProt Q9HC98); assay: Binding affinity to wild-type human full length NEK6 (M8 to T313 residues) expressed in Escherichia coli BL21 at 1 uM by Kinomescan method relative to control; summary of the method: as §2
Sequence of Serine/threonine-protein kinase Nek6 (Homo sapiens) (Q9HC98 whole entry, the tested form may be a part): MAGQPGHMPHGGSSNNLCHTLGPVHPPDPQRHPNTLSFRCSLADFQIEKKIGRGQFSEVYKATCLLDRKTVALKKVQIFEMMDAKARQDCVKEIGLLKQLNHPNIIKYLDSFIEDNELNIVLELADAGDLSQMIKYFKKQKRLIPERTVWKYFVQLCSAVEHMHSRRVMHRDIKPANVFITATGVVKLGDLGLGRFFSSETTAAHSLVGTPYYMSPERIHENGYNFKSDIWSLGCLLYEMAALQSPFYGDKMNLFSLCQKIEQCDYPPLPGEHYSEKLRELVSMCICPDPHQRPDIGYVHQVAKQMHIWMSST

[26] = test system: Receptor-type tyrosine-protein kinase FLT3 (Homo sapiens), P36888 [UNDEFINED MUTATION]; assay: Binding affinity to human partial length FLT3 ITD mutant expressed in Escherichia coli BL21 at 1 uM by Kinomescan method relative to control

Row | SMILES | Activity [1] [%] | Activity [2] [%] | Activity [3] [%] | Activity [4] [%] | Activity [5] [%] | Activity [6] [%] | Activity [7] [%] | Activity [8] [%] | Activity [9] [%] | Activity [10] [%] | Activity [11] [%] | Activity [12] [%] | Activity [13] [%] | Activity [14] [%] | Activity [15] [%] | Activity [16] [%] | Activity [17] [%] | Activity [18] [%] | Activity [19] [%] | Activity [20] [%] | other results
1 | CCC(=O)Nc1ccc(C(=O)Nc2ccc(Nc3ncc4c(n3)N(C)c3ccc(C)cc3C(=O)N4C)cc2)cc1 | 97 | 89 | 85 | 87 | 100 | 95 | 70 | 89 | 74 | 77 | 100 | 78 | 61 | 100 | 90 | 82 | 100 | 81 | 100 | 100 | Activity [21]: 74%; Activity [22]: 87%; Activity [23]: 100%; Activity [24]: 89%; Activity [25]: 96%; Activity [26]: 94%
2 | C=CC(=O)Nc1ccc(C(=O)Nc2ccc(Nc3ncc4c(n3)N(C)c3ccc(C)cc3C(=O)N4C)cc2)cc1 | 100 | 100 | 100 | 100 | 94 | 100 | 100 | 98 | 100 | 93 | 100 | 79 | 100 | 87 | 99 | 100 | 94 | 100 | 100 | 100 | Activity [21]: 82%; Activity [22]: 99%; Activity [23]: 97%; Activity [24]: 88%; Activity [25]: 98%; Activity [26]: 83%
